# A selection: hits, their analogues and other compounds. The true share with any hit is near 2%.
# PAD4 FP inh: inhibitors of human PAD4. recombinant PAD4, RCA probe fluorescence polarization. 0.41% of 330,000 active. inhibition, % at 6.36 µM. Q9UM07;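 active = percent inhibition above a cutoff equal to the mean of all tested compounds plus 3 SD, cut at about 15% in these data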;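 also: 0% = PAD4 with RCA probe and DMSO and 100% = probe without PAD4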
# Target sequence (Q9UM07 whole entry, looked up): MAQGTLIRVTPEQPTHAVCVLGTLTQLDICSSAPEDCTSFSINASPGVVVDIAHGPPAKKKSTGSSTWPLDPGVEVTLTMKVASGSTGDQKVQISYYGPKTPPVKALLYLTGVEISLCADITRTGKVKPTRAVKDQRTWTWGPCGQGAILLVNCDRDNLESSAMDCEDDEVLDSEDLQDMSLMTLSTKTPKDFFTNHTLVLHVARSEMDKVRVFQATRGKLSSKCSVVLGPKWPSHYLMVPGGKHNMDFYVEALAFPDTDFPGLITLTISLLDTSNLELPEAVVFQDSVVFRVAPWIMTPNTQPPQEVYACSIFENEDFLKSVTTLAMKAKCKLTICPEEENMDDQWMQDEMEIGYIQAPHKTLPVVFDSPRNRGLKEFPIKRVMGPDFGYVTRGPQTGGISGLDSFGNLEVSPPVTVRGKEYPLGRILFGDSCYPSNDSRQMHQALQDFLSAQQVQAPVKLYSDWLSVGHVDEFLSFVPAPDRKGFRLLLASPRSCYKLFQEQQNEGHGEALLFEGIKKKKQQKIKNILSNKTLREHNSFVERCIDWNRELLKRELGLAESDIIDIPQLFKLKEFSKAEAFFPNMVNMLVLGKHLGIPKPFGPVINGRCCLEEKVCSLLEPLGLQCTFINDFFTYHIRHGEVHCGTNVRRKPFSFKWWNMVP
# SIAE inh: blocks human sialic acid acetylesterase | inhibition, % at 9.66 µM | SIAE FP-Rh probe binding, fluorescence polarization | Q9HAT2 | 0.69% of 370,000 active;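 active = inhibition above a cutoff: mean of compounds within the control limits plus 3 SD of those, cut at about 17% in these data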;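 also: 0% = plate median of compound wells and 100% = probe without SIAE protein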
# TCR-CD3 inh: inhibitors of human TCR-CD3 interaction; TAMRA-labeled TCR probe fluorescence, biochemical; 0.37% of 360,000 active; inhibition, % at 9.4 µM; AID 651800;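 also: recombinant mutant TCR 2C K166C tagged with TAMRA read by polarization; 0% = receptor in buffer alone and 100% = receptor with positive control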
# ABHD4 inh: ABHD4 (mouse) inhibition, primary FP screen. AID 720543. purified mABHD4, FP-Rh probe fluorescence polarization. 0.54% of 370,000 active. Q8VD66. inhibition, % at 8.92 µM;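 active = inhibition exceeding the mean over every tested compound plus 3 SD, cut at about 30% in these data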;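 also: 0% = plate median of compound wells and 100% = S159A mutant with DMSO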
#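 Assay system: Wild-type mouse ABHD4 protein | Medium: HEPES pH 7.0 buffer, 150 mM NaCl, 0.01% Pluronic F-127 | Incubation: Enzyme–compound pre-incubation 45 min, then probe 60 min, both 25 °C | Technique: Fluorescence polarization with parallel and perpendicular emission, 525/598 nm | Evaluation: % inhibition of FP-Rh probe binding versus controls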
# HTRA1 inh: HTRA1 (human) protease inhibition | Q92743 | recombinant HTRA1, FP-rhodamine activity-based probe, fluorescence polarization | inhibition, % at 5.96 µM | 0.5% of 340,000 active; in the data active = inhibition above about 36%;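 also: 0% = enzyme with DMSO and 100% = wells lacking enzyme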
# TDP2 absorb: blocks human TDP2 phosphodiesterase activity | inhibition, % at 12.8 µM | AID 720702 | recombinant TDP2, T5PNP hydrolysis, p-nitrophenol absorbance 415 nm | 0.34% of 370,000 active | O95551;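 active = inhibition above the mean of all tested compounds plus 3 SD, set per campaign, cut at about 25% in these data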;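 also: 0% = DMSO with enzyme and 100% = buffer with substrate but no TDP2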
#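 Incubation: 2 h at 37 °C; Test system: recombinant human TDP2; Quantity: enzyme 120 nM; Read-out basis: percent inhibition; Medium: 50 mM Tris-HCl pH 7.5 with Mg2+, KCl, DTT, BSA; Repeats: single replicate; Compound: 12.8 µM single point, 1% DMSO; Signal: epi absorbance; Reagent: 5 mM T5PNP chromogenic substrate; Benchmarks: no-enzyme high, DMSO-plus-enzyme low.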
# BSA TAMRA ctr: BSA probe counter-screen for TCR-CD3 inhibitors; shares compounds with TCR-CD3 inh; TAMRA-labeled BSA probe fluorescence counterscreen; inhibition, % at 9.4 µM; 10% of 1,200 active; AID 652035; in the data active = inhibition above about 23%;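 also: 0% = buffer low control and 100% = reference high control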
# TCR-CD3 conf: TCR-CD3 interaction inhibition, confirmation. shares compounds with TCR-CD3 inh. TAMRA-labeled TCR probe fluorescence binding assay. inhibition, % at 9.4 µM. 48% of 1,200 active. AID 652036
# Starred values were filed as active, the others as inactive; . = no result shown; + = active, no number. Rule as the data show it, unless noted: active = inhibition above about 19%; inactive = the rest.
SMILES,PAD4 FP inh,SIAE inh,TCR-CD3 inh,ABHD4 inh,HTRA1 inh,TDP2 absorb,BSA TAMRA ctr,TCR-CD3 conf
O=C(N/N=C/c1ccccn1)c1ccccc1,3,-3,-6,-4,1,-10,.,.
Cc1cc2cc(CNC(=O)c3ccc(S(=O)(=O)N4CCCCC4)cc3)ccc2[nH]1,-9,-1,20*,24,-12,5,-2,-2
CC(=O)Nc1ccc(S(=O)(=O)N2CCN(S(=O)(=O)c3ccc(NC(C)=O)cc3)CC2)cc1,.,0,-6,3,2,-12,.,.
Cc1cccc(NC(=O)NNC(=O)c2ccc3ccccc3c2O)c1,.,17,33*,13,15,-8,-8,29*
CC1(C)CC2CC(C)(CN2S(=O)(=O)c2ccc(C(=O)Nc3ccc(S(=O)(=O)N4CCOCC4)cc3)cc2)C1 (centres undefined),-8,-111,41*,-48,-75,2,23*,56*
O=C(N/N=C/c1cc([N+](=O)[O-])ccc1O)c1ccc(COc2ccc3c(c2)CCC3)o1,.,13,45*,8,29,-24,-6,17
CCN(C(=O)CSc1ncccn1)C1CCS(=O)(=O)C1 (centres undefined),-1,-4,7,0,3,1,.,.
COc1ccc(CC(=O)NNC(=S)NC(=O)c2cccnc2)cc1,1,2,26*,5,5,-4,-3,17
O=C(CNC(=O)c1ccccc1Br)N/N=C\c1cc([N+](=O)[O-])cc(Br)c1O,3,-1,69*,11,11,-1,-5,61*
O=C(O)C1CSC(c2ccco2)N1 (centres undefined),4,7,21*,15,11,0,-3,17
O=S(=O)(c1ccccc1F)N1CCC(c2nc3ccccc3o2)CC1,.,6,.,7,.,-6,.,.
c1ccc(COc2ncnc3c2ncn3CCCNCc2cccs2)cc1,.,14,-4,-3,-1,3,.,.
COc1ccc(C(=O)NNC(=S)NC(=O)c2cccs2)cc1,-3,4,23*,-5,2,9,3,30*
CC(c1ccccc1)N1C(=O)c2cccnc2C1=O (centres undefined),-5,6,3,-2,-1,4,.,.
C/C(=N\NC(=O)c1ccc(-c2ccccc2)cc1)c1ccco1,-4,-3,4,1,-6,-9,.,.
Cc1cc(/C=C2\SC(=O)NC2=O)c(C)n1-c1ccc(N(C)C)cc1,-1,10,27*,7,-1,1,2,4
Cc1cc(Br)cc(/C=N/NC(=O)c2ccc3c(c2)OCO3)c1O,-3,5,29*,4,26,0,-12,34*
Cc1ccc(NS(=O)(=O)c2cc(NC(=O)C(C)Oc3ccccc3)ccc2C)c(C)c1 (centres undefined),-4,-14,-4,-21,-53,-4,.,.
O=C(NNC(=O)c1ccccc1O)c1cc2ccccc2o1,-3,0,33*,16,6,-8,-9,22*
Cc1ccc(S(=O)(=O)N(CC(=O)Nc2cccc([N+](=O)[O-])c2)C(=O)N2CCN(C)CC2)cc1,.,4,2,-2,-4,7,.,.
Cc1onc(-c2c(F)cccc2Cl)c1C(=O)NCCc1ccncc1,-6,-2,-4,-4,1,-7,.,.
COc1ccc(-n2c(COc3ccc(C)cc3)nnc2SCC(=O)Nc2ccc(S(=O)(=O)Nc3cc(C)nc(C)n3)cc2)cc1,.,-5,.,-7,.,-1,.,.
O=C(c1ccccc1)c1ccc2nc(-c3ccc(NC(=O)c4ccccc4Br)cc3)[nH]c2c1,-11,-110,34*,-88,-82,-9,12,12
COc1ccccc1OC(=O)c1ccc2nsnc2c1,0,0,21*,-2,-6,-4,6,4
COc1ccccc1NC(=O)NNC(=O)c1cc2ccccc2cc1O,2,13,19*,8,33,1,-6,23*
SMILES,PAD4 FP inh,SIAE inh,TCR-CD3 inh,ABHD4 inh,HTRA1 inh,TDP2 absorb,BSA TAMRA ctr,TCR-CD3 conf
O=C(NNC(=O)c1cc(Cl)ccc1O)c1cccs1,-6,0,25*,15,21,-12,-15,19*
CCN(CC(=O)Nc1ccc(NC(C)=O)cc1)C(=O)c1n[nH]c(=O)c2ccccc12,0,4,2,-1,-4,10,.,.
C/C(=N\NC(=O)c1cc(C2CC2)nc2ccccc12)c1ccc(O)cc1O,1,8,22*,8,15,-10,-12,24*
CC(=O)Nc1c(O)nc(SCC(=O)Nc2cccc(C)c2)[nH]c1=O,0,3,4,9,-2,6,.,.
COc1cc(C2NC(=O)CCC2[N+](=O)[O-])cc(OC)c1OC (centres undefined),2,-3,23*,-8,-1,-4,-2,-3
CSc1nc(N2CCOCC2)nc2ccc(C)cc12,-6,-6,-8,1,-11,-9,.,.
C[C@@H]1CN([C@@H](C)CO)C(=O)c2cccc(NC(=O)C3CCCCC3)c2O[C@@H]1CN(C)Cc1ccc(Cl)c(Cl)c1,0,0,9,-3,-36,-1,.,.
CN(c1ccccc1)S(=O)(=O)c1ccc(Cl)c(C(=O)Nc2ccc(-c3nc4ccccc4[nH]3)cc2)c1,-8,-139,60*,-106,-79,2,27*,54*
O=C(NNC(=O)c1ccc2ccccc2c1O)NC1CCCCC1,.,17,20*,6,20,-7,-7,21*
O=C(CSc1ccccc1)NNC(=O)c1ccccc1O,1,9,19*,9,35,-7,-10,26*
CCN1CCN(C(=O)C2CCN(S(=O)(=O)c3ccc(Br)cc3)CC2)CC1,.,-11,19*,-4,-2,1,3,-3
CCOC(=O)c1sc(NC(=O)C(CC)OC(=O)c2ccco2)nc1C (centres undefined),2,-12,19*,-5,-5,-13,-1,-1
CN(C)CCNc1ncnc2c1sc1nc(-c3ccccc3)c3c(c12)CCCC3,-4,6,-1,14,-11,-1,.,.
O=C(CCc1ccccc1)NNC(=O)c1cc(Cl)ccc1O,0,0,24*,-5,16,-4,49*,47*
O=C(NCc1ccccc1F)C1CC(=O)N(Cc2ccco2)C1 (centres undefined),.,0,42*,-9,5,-8,3,2
Cc1ccc(N(CC(=O)NCc2ccco2)C(=O)CNS(=O)(=O)c2ccccc2)c(C)c1,2,-10,-1,-6,2,-13,.,.

# Source: PubChem
